OX1R antag-1: human HCRTR1 antagonism; O43613; CHO/OX1R cells, Fluo-8 calcium fluorescence, orexin A; inhibition, % at 5 µM; actives 0.43% (n = 330,000); AID 434989;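 active = inhibition above its plate's threshold, mean inhibition of all tested compounds on the plate plus 3 SD, cut at about 37% in these data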
CHO parental Ca: counter-screen for OX1R antagonists: effect in parental CHO cells. actives 0.63% (n = 330,000). parental CHO-K1, ATP-induced calcium, Fluo-8 fluorescence. inhibition, % at 5.6 µM;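 active = inhibition above that plate's mean sample inhibition plus 3 SD, cut at about 26% in these data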
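material = parental CHO cells | also added = ATP as calcium-mobilizing challenge | dosing = single point at 5.6 µM | detection = intracellular calcium via Fluo-8 no-wash fluorescent dye | read-out = % inhibition | benchmarks = low control ATP plus DMSO, high control DMSO only | repeats = one well per compound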
GPR7 antag: antagonists of human GPR7 (neuropeptides B/W receptor 1); actives 1.1% (n = 290,000); P48145; GPR7-expressing cells, fluorescence antagonist assay; AID 1861; inhibition, % at 4.4 µM; in the data active = inhibition above about 16%, passing the limit was not always enough;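 also: cells stimulated with the agonist NPW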
Target sequence (P48145 whole entry, looked up): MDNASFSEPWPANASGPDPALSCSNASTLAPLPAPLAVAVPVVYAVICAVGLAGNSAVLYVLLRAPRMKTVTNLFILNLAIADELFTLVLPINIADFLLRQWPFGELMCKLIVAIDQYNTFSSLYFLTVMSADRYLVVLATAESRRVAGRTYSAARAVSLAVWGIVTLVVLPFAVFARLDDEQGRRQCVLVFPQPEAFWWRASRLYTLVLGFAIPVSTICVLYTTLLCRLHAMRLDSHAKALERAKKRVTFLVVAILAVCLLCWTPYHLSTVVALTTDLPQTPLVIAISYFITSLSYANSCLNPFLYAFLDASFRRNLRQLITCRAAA
OX1R antag-2: blocks the human orexin 1 receptor; O43613; OX1R-expressing cells, FRET antagonist read-out; inhibition, % at 6.6 µM; actives 1.8% (n = 330,000); in the data active = inhibition mostly above about 38%, no sharp cut-off; inactive = mostly below about 40%
MPTP inh: blocks calcium-induced mitochondrial swelling; isolated mouse mitochondria, Ca2+ swelling absorbance, 30 min; inhibition, % at 10 µM; actives 1.4% (n = 360,000); AID 602449;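 active = inhibition of 50% or more, scaled per plate between neutral and stimulator controls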
OX1R Fluo8 conf: OX1R (human) antagonism, confirmed; shares compounds with OX1R antag-1; CHO/OX1R cells, orexin A calcium Fluo-8 fluorescence; inhibition, % at 5 µM; actives 38% (n = 1,100); in the data active = inhibition above about 29%
CHO Ca triplic: signal in parental CHO cells, OX1R antagonist counter-screen; inhibition, % at 5.6 µM; shares compounds with OX1R antag-1; parental CHO-K1, ATP-induced calcium, Fluo-8 fluorescence; actives 9.3% (n = 1,100);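 active = inhibition above a per-plate limit, the mean inhibition of that plate's test compounds plus 3 SD, cut at about 25% in these data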
A number is an active result; i = inactive; nt = no result shown. Sampled rows, rich in hits. Any-hit rate of the full collection: about 3.8%.

SMILES | OX1R antag-1 | CHO parental Ca | GPR7 antag | OX1R antag-2 | MPTP inh | OX1R Fluo8 conf | CHO Ca triplic
COc1ccccc1OCc1nnc(SCC(=O)NCc2ccco2)n1Cc1ccco1 | i | i | i | i | i | nt | nt
C=CCN=C1CCCc2c1[nH]c1ccc(C)cc21 | i | i | i | i | i | nt | nt
COc1ccc(CN2C(=O)NC(C)(c3ccc(C)cc3)C2=O)cc1F (configuration not stated) | 56 | i | i | i | i | i | i
COc1ccc(-c2nc(NC3=NCCCCC3)sc2C)cc1 | 55 | i | i | i | i | i | i
O=C(COC(=O)c1cccs1)c1ccc2ccccc2c1 | i | i | i | i | i | i | i
COc1ccc(C(=O)NNC(=S)NC(=O)c2cccs2)cc1 | i | i | i | i | i | i | i
CC(=O)Nc1ccc(S(=O)(=O)N2CCSC2c2ccccc2Cl)cc1 (configuration not stated) | i | i | i | i | i | i | i
CC1=CC(C)(C)NC(=S)N1CCO | nt | nt | nt | nt | i | nt | nt
N#C/C(=C/c1cn(CC(=O)O)c2ccccc12)C(=O)Nc1ccccc1 | i | i | i | i | i | nt | nt
Cc1[nH]c2ccc(C(=O)OC(C)C(=O)NC3CCCCC3C)cc2c1C (configuration not stated) | i | i | nt | i | i | i | i
C/C(=N/NC(=O)CNS(=O)(=O)c1ccc(C)cc1)c1cccc([N+](=O)[O-])c1 | i | i | i | i | i | nt | nt
CCOc1cc(S(=O)(=O)Nc2ccccc2CC)ccc1Cl | 56 | i | i | i | i | i | i
OCC1(Cc2cccc(Cl)c2)CCCN(Cc2ccc3cc(F)ccc3n2)C1 (configuration not stated) | i | i | i | i | i | 33 | i
O=C(N/N=C/c1ccccc1[N+](=O)[O-])c1ccc2nc[nH]c2c1 | i | i | i | i | i | nt | nt
O=C(CN(c1cccc([N+](=O)[O-])c1)S(=O)(=O)c1ccccc1)N(Cc1ccccc1)Cc1ccccc1 | i | i | i | i | i | i | i
CC(=O)c1cn(CCOc2ccc(F)cc2)c2ccccc12 | 48 | i | i | i | i | i | i
COc1ccc(N2CCN(C(=O)c3ccc(NS(=O)(=O)c4cccc(F)c4)cc3)CC2)cc1 | i | i | i | i | i | nt | nt
CC(=O)NC(Cc1cc(C)ccc1C)C(=O)N1CCN(C(=O)c2ccc([N+](=O)[O-])cc2)CC1 (configuration not stated) | i | i | i | i | i | nt | nt
COc1cc2c(cc1NC(=S)Nc1cccc3ccccc13)oc1ccccc12 | i | i | i | i | i | nt | nt
Cc1ccc(C(=O)N(Cc2nnc(-c3ccc(Cl)cc3)o2)C2CC2)o1 | i | i | nt | i | i | nt | nt
CCOC(=O)/C=c1\s/c(=C\c2ccc3c(c2)OCCO3)c(=O)n1CC(=O)NCC1CCCO1 (configuration not stated) | 103 | i | i | i | i | i | i
Cc1ccc(-n2cnnn2)c2cccnc12 | i | i | i | i | i | nt | nt
O=C(c1ccccc1)N1CCN(c2nc3ccc([N+](=O)[O-])cc3s2)CC1 | i | i | i | i | i | i | i
COc1cc(/C=C/C(O)=C/C(=O)/C=C/c2ccc(O)cc2)ccc1O | i | i | nt | i | i | i | i
Cc1ccc(C)c(Cn2nnc(C(=O)Nc3ccc4c(c3)OCCO4)c2N)c1 | i | i | nt | i | i | 36 | i
SMILES | OX1R antag-1 | CHO parental Ca | GPR7 antag | OX1R antag-2 | MPTP inh | OX1R Fluo8 conf | CHO Ca triplic
C[C@H](CO)N1C[C@H](C)[C@@H](CN(C)Cc2ccc(Cl)c(Cl)c2)Oc2c(NC(=O)Cc3ccccc3)cccc2C1=O | 56 | i | nt | i | i | i | i
CSCC[C@H](NC(=O)C1CCN(S(=O)(=O)c2ccc(C)cc2C)CC1)c1nc2ccccc2[nH]1 | i | i | nt | i | i | nt | nt
C=CCNC(=S)NC(=O)c1oc2ccccc2c1C | i | i | i | i | i | 38 | i
O=C(c1ccco1)N1CCN(c2ncccn2)CC1 | i | i | i | i | i | i | i
COc1ccc(CN([C@H](CO)CC(C)C)S(=O)(=O)N(Cc2ccccc2)[C@H](CO)CC(C)C)cc1 | 67 | i | nt | i | i | i | i
COc1nc(N(c2ccccc2)c2ccccc2)nc(-n2ccnc2)n1 | 45 | i | i | i | i | 43 | i
Cc1ccc(CNC(=O)CSc2nc(=O)n3ccccc3n2)cc1 | i | i | nt | i | i | nt | nt
CC(C)Oc1ccc(S(=O)(=O)N2CCOCC2)cc1NC(=O)C1CCCCC1 | i | i | nt | i | i | nt | nt
